Reference: article PMC4049353 (Steroids, 2014)
Where “and” joins values, the source holds several entries; their conditions need not be identical. Equal values may be shown once.

Columns and labels:
[1] = tested on: CD40L-induced NF-κB activation; test: suppression of CD40L-induced NF-κB activation in HEK-Blue CD40L sensor cells; format: cell-based, human; conditions: for IC50: Homo sapiens, HEK-Blue, 30 h, read-out: CD40L, IC50; for CD40L/TNFα pot.: potency ratio of CD40L assay vs TNFα assay; for rRBACD40L: relative potency from CD40L IC50, DEX = 100
How it was run: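 Reporter HEK293 cells (human CD40; NF-κB/AP-1-driven SEAP) at about 5 × 10⁴ cells/well in 1% FBS DMEM. Stimulated with CD40L (CD154, 25 ng/mL) plus test compound at 0–1000 nM (10-fold steps) for 30 h at 37°C, 5% CO₂. SEAP read by QUANTI-Blue at 620–655 nm. Five independent experiments in triplicate or quadruplicate. Percent suppression vs stimulation alone fitted to a Hill model (bottom fixed at zero; Emax and nH shared).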

[2] = tested on: TNFα-induced NF-κB activation; test: suppression of TNFα-induced NF-κB activation in HEK-Blue CD40L sensor cells; format: cell-based, human; conditions: for IC50: Homo sapiens, HEK-Blue, 20 h, read-out: TNFα, IC50; for rRBATNFα: relative potency from TNFα IC50, DEX = 100
How it was run: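 Cells used: HEK293 stably expressing human CD40 and an NF-κB/AP-1-inducible SEAP, seeded at about 5 × 10⁴ cells/well in 1% FBS DMEM. TNFα (3 ng/mL) added with test compound at 0, 0.01, 0.1, 1.0, 10, 100 or 1000 nM; incubated 20 h at 37°C, 5% CO₂. SEAP quantified with QUANTI-Blue at 620–655 nm. Five independent experiments, triplicates or quadruplicates. Percent suppression fitted to a Hill equation (bottom zero; shared Emax and nH).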

[3] = target: glucocorticoid receptor (GR); conditions: cited from earlier work; for Kd: read-out: Kd,lit, consensus average of published GR binding values; for rRBAlit: relative receptor binding affinity, DEX = 100
CD40 (Homo sapiens) = CD40 (Homo sapiens) (UniProt P25942); conditions: cited from earlier work
Chain of UniProt P25942 (P25942 21-277): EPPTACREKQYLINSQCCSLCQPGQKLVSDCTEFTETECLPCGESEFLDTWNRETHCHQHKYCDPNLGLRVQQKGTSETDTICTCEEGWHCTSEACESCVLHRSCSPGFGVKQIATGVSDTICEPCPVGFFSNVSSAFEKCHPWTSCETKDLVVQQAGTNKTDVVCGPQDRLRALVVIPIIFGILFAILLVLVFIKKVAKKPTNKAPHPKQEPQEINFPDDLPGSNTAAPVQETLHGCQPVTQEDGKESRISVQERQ

CD40 = conditions: read-out: Kd CD40L – CD40; cell-free binding; cited from earlier work
[4] = tested on: NF-κB activation in HEK-Blue CD40L sensor cells; test: ligand-induced NF-κB activation of HEK-Blue CD40L sensor cells; format: cell-based, human; conditions: one-site specific binding model
How it was run: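 HEK293 cells stably carrying human CD40 and a SEAP reporter under the IFN-β minimal promoter with five NF-κB and five AP-1 sites. Grown in DMEM (4.5 g/L glucose, 10% FBS, 2 mM L-glutamine), then resuspended in 1% FBS medium. Stimulated with FLAG-tagged TNFα or CD40L (CD154) over a concentration series. SEAP measured with QUANTI-Blue at 620–655 nm; data fitted with a one-site specific binding model.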

TNF-R1 = conditions: read-out: Kd TNFα – TNF-R1; cell-free binding; cited from earlier work

Chain of CD40L (P29965 113-261): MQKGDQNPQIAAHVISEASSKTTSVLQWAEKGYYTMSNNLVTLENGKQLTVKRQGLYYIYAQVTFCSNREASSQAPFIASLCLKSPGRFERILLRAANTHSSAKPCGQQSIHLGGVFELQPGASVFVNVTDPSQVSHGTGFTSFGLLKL

Compound | IC50 [1] [nM] | IC50 [2] [nM] | CD40L/TNFα pot. [1] | rRBACD40L [1] | rRBATNFα [2] | Kd [3] [nM] | rRBAlit [3] | GR rRBA [3] | Kd (CD40 (Homo sapiens)) [nM] | Kd (CD40) [nM] | median effective concentration (EC50) for NF-κB activation [4] | Kd (TNF-R1) [nM]
CCC(=O)OCC(=O)[C@@]1(OC(=O)CC)[C@@H](C)C[C@H]2[C@@H]3CCC4=CC(=O)C=C[C@]4(C)[C@@]3(Cl)[C@@H](O)C[C@@]21C [BDP, beclomethasone dipropionate] | 0.22 | 0.1 | 0.46 | 872.2 | 2952.7 |  |  |  |  |  |  | 
CCC(=O)O[C@]1(C(=O)CCl)[C@@H](C)C[C@H]2[C@@H]3CCC4=CC(=O)C=C[C@]4(C)[C@@]3(F)[C@@H](O)C[C@@]21C [CP, clobetasol propionate] | 0.01 | 0.02 | 1.62 | 13653.4 | 13074.5 | 0.1 | 6300.0 |  |  |  |  | 
C[C@]12CCC(=O)C=C1CC[C@@H]1[C@@H]2[C@@H](O)C[C@@]2(C)[C@H]1CC[C@]2(O)C(=O)CO [HC, hydrocortisone] | 0.54 | 15.5 | 28.75 | 350.3 | 18.9 |  | 10 |  |  |  |  | 
CD40L (from UniProt P29965) |  |  |  |  |  |  |  |  | 1 |  |  | 
CD40L: FLAG-tagged ligand used for stimulation in the cell assays (Axxora) |  |  |  |  |  |  |  |  |  | ~1 | 0.041 µg/mL and ~0.04 µg/mL | 
TNFα |  |  |  |  |  |  |  |  |  |  | 0.0027 µg/mL and ~0.003 µg/mL | ~0.5

The next lines start with results.

IC50 [1] [nM] | IC50 [2] [nM] | Compound | CD40L/TNFα pot. [1] | rRBACD40L [1] | rRBATNFα [2] | Kd [3] [nM] | rRBAlit [3] | GR rRBA [3] | Kd (CD40 (Homo sapiens)) [nM] | Kd (CD40) [nM] | median effective concentration (EC50) for NF-κB activation [4] | Kd (TNF-R1) [nM]
1.89 | 2.93 | C[C@@H]1C[C@H]2[C@@H]3CCC4=CC(=O)C=C[C@]4(C)[C@@]3(F)[C@@H](O)C[C@]2(C)[C@@]1(O)C(=O)CO [DEX, dexamethasone] | 1.55 | 100.0 | 100.0 |  | 100.0 |  |  |  |  | 
0.06 | 0.79 | CCOC(=O)O[C@]1(C(=O)OCCl)CC[C@H]2[C@@H]3CCC4=CC(=O)C=C[C@]4(C)[C@H]3[C@@H](O)C[C@@]21C [LE, loteprednol etabonate] | 13.96 | 3357.0 | 372.6 | 4.39 | 150.0 |  |  |  |  | 
0.3 | 14.2 | C[C@]12C=CC(=O)C=C1CC[C@@H]1[C@@H]2[C@@H](O)C[C@@]2(C)[C@H]1CC[C@]2(O)C(=O)CO [PRED, prednisolone] | 47.49 | 632.9 | 20.6 |  | 19.0 | ≈ 20 % of dexamethasone |  |  |  | 
0.43 | 0.76 | CC1(C)O[C@@H]2C[C@H]3[C@@H]4CCC5=CC(=O)C=C[C@]5(C)[C@@]4(F)[C@@H](O)C[C@]3(C)[C@]2(C(=O)CO)O1 [TA, triamcinolone acetonide] | 1.77 | 442.1 | 387.4 | 2.44 | 270.0 |  |  |  |  | 
